Arbovirus inh – blocks arbovirus infection. AID 1251. inhibition, % at 10 µM. arbovirus infection cell-based antiviral screen. 200,000 compounds, 0.37% hits; in the data active = inhibition above about 30%
Measles CPE – protection of cells from measles virus; Measles virus-infected cells, CPE protection, absorbance; protection (pct of control), % at 4 µM; 140,000 compounds, 1.5% hits; AID 841; in the data active = protection mostly above about 24%, no sharp cut-off; inactive = mostly below about 26%
Yeast growth inh – yeast BB579 growth reduction in restrictive medium. S. cerevisiae BB579 growth, OD615, 48 h. inhibition, % at 10 µM. 140,000 compounds, 0.51% hits. AID 804;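 active = inhibition above a set limit, 3 SD over the mean compound inhibition, cut at about 44% in these data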
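Material: Saccharomyces cerevisiae DeaD strain BB579, replicative lifespan model yeast; buffer or medium: CSMM-D restrictive synthetic medium containing dextrose (glucose); compound: 10 µM single dose, DMSO 0.25%; timing: 48 h compound exposure at 30 °C after 4 h preincubation; signal: turbidity as optical density at 615 nm; benchmarks: positive control amphotericin B 10 µg/mL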
Rad51 HR inh – Rad51 (human) homologous recombination inhibition; inhibition, % at 10 µM; Q06609; AID 1385; hRad51 DNA strand exchange, fluorescence dequenching; 200,000 compounds, 0.085% hits;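 active = inhibition above 40% at the single screening dose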;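 also: 0% = DMSO control wells and 100% = blanks with heterologous ssDNA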
Target sequence (Q06609 whole entry, looked up): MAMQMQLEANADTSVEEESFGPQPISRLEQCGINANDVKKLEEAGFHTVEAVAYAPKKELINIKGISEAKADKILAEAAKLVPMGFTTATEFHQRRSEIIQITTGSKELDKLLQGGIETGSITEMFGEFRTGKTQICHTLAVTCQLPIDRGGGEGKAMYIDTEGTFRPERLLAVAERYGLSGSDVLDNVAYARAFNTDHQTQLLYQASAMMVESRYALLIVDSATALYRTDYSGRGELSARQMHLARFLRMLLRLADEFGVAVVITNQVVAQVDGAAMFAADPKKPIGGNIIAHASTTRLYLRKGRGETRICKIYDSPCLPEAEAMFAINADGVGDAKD
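material = hRad51 filaments on single-stranded DNA | reagent = Donor/quencher-labelled 47-bp dsDNA substrate | compound = 10 µM final, single point | schedule = strand-exchange reaction 15 min at room temperature | measured by = fluorescein emission 520 nm, excitation 485 nm | read-out basis = % inhibition versus plate control and blank means | benchmarks = plate controls and plate blanks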
HMGR II inh – inhibitors of class II HMG-CoA reductase from Enterococcus faecalis. purified E. faecalis HMGR, NADPH absorbance 340 nm kinetic. inhibition, % at 10 µM. 190,000 compounds, 0.41% hits;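 active = inhibition above a set limit, the median over all tested compounds plus 3 SD, cut at about 9.5% in these data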;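 also: enzyme runs in reverse so mevalonate oxidation gives rising NADPH absorbance; 0% = complete reaction with DMSO and 100% = background rate lacking mevalonate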
Yeast life ext – extends the lifespan of yeast | S. cerevisiae growth with nicotinamide, OD615; deaD strain in restrictive glucose medium | inhibition of the nicotinamide effect, % at 10 µM | 130,000 compounds, 0.68% hits;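 active = inhibition above a set limit, placed 3 SD over the median of all compounds, cut at about 26% in these data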;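 also: 0% = nicotinamide-treated wells and 100% = cells grown without nicotinamide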
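Test system – modified budding yeast, DeaD strain · Compound – single dose 10 µM compound, 0.25% DMSO · Times – culture preincubation 4 h, compound exposure 48 h, both 30 °C · Detection – optical density (absorbance) at 615 nm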
* marks the source's active call; other numbers are inactive results; i = inactive; nt = not tested or not shown. The list is not random: actives were taken first. Their share in the collection is about 2.4%.

SMILES | Arbovirus inh | Measles CPE | Yeast growth inh | Rad51 HR inh | HMGR II inh | Yeast life ext
O=C(Nc1ccc2c(c1)OCCO2)c1cccc(S(=O)(=O)N2CCCCC2)c1 | -11 | 4 | -30 | 122* | -2 | -12
COC(=O)N/N=C(\C)c1ccco1 | -3 | nt | nt | 20 | -7 | nt
COc1ccc(C(=O)NCCn2cc(SCC(=O)Nc3cc(C)on3)c3ccccc32)cc1OC | -2 | 5 | -29 | 6 | -2 | -7
O=S(=O)(c1ccc(Cl)cc1)N1CCN(S(=O)(=O)N2CCCCCC2)CC1 | -5 | nt | nt | 9 | -6 | nt
Cc1ccc(C(=O)O)cc1N=Cc1cc(Br)cc(Br)c1O | -2 | 2 | 90* | -5 | 1 | 4
CC(=O)Nc1ccc(NC(=O)COC(=O)c2ccccn2)cc1 | 0 | nt | nt | 14 | -2 | nt
CCC(C)Sc1nc2c(c(=O)[nH]1)C(c1cccs1)C1=C(CCCC1=O)N2 (configuration not stated) | 33* | nt | nt | -11 | 7 | nt
CC(=O)c1ccc(N2CCN(C(=S)NCCCN(C)C)CC2)cc1 | 4 | nt | nt | 1 | 4 | nt
COc1ccc(NCc2nnc(SCCN3CCCCC3)n2-c2ccc(C)cc2)cc1 | 9 | nt | nt | 6 | 17* | nt
Nc1cc(C(=O)O)ccc1Sc1ccccc1C(=O)O | 2 | nt | nt | nt | 1 | nt
CC1CCCN(c2nc3c(c(=O)[nH]c(=O)n3C)n2CCCc2ccccc2)C1 (configuration not stated) | 18 | 42* | -31 | 1 | -7 | 4
CCOc1ccc(-n2c(COc3ccc(C)cc3)nnc2SCC(N)=O)cc1 | 12 | 8 | 38 | 4 | -5 | -6
CC(=O)C1C(=O)c2c(cccc2[N+](=O)[O-])C1=Nc1ccc(S(N)(=O)=O)cc1 (configuration not stated) | -1 | nt | nt | 21 | 2 | nt
C=CCC(C=C)[N+]1(CC(=O)OC)CCCCC1 (configuration not stated) | 1 | nt | nt | -6 | -2 | nt
O=C(O)c1ccc2[nH]c3c(c2c1)CSCC3 | 31* | 18 | -15 | -3 | 0 | -14
Cc1cc(-c2n[nH]c(=S)n2/N=C/c2cc([N+](=O)[O-])ccc2Cl)n[nH]1 | 6 | 20 | 96* | -7 | -6 | 5
CC(=O)Nc1ccccc1C(=O)C(=O)Nc1ccc(C(=O)NCC2CCCO2)cc1 (configuration not stated) | -9 | nt | nt | -16 | -3 | nt
CC(C)(C)c1nc2c(Br)cc(Br)cc2c(=O)o1 | 1 | 3 | -59 | 20 | 3 | 5
Clc1ccc(NC2(c3nnnn3C3CCCCC3)CCCCC2)cc1 | -2 | 50* | -27 | 5 | 1 | 2
Cn1c(-c2ccc(Br)cc2)cnc1NCc1cccnc1 | -15 | 6 | -29 | -6 | 2 | 42*
O=C(CN(Cc1ccco1)C(=O)CCC(=O)Nc1nccs1)NCc1ccccc1 | 3 | 3 | -32 | 125* | 4 | nt
Cc1ccc(Cl)cc1N1CCN(Cc2cc(=O)n3ccsc3n2)CC1 | -1 | nt | nt | -9 | -8 | nt
Cc1c(C=O)c2ccccc2n1CC(=O)NCc1ccc2c(c1)OCO2 | 12 | nt | nt | 0 | 3 | nt
O=C(c1ccccc1SCc1ccc(F)cc1)N1CCOCC1 | -3 | nt | nt | 1 | -5 | nt
Cn1c(N)c(C(=O)COC(=O)c2cccc(S(=O)(=O)N3CCCCC3)c2)c(=O)n(C)c1=O | 4 | 8 | -7 | 0 | 4 | 0
SMILES | Arbovirus inh | Measles CPE | Yeast growth inh | Rad51 HR inh | HMGR II inh | Yeast life ext
COC(=O)c1cc(C(=O)OC)cc(-n2c(C)cc(C(=O)COC(=O)CNS(=O)(=O)c3ccc(C)cc3)c2C)c1 | 3 | 10 | -47 | 7 | -6 | 1
CCS(=O)(=O)c1ccc(O)c(NC(=O)CC2(CC(=O)O)CCCC2)c1 | nt | nt | nt | 4 | nt | nt
CCN(CC)C1=CC2=CC(=C(C#N)C#N)CCC2CC1 (configuration not stated) | -1 | 39* | -22 | nt | -7 | -4
CCOC(=O)NNC(=O)C1CCC(C)CC1 (configuration not stated) | 0 | nt | nt | -16 | -3 | nt
Cc1ccc(C(=O)O/N=C/c2c(N3CCOCC3)n(C)c3ccccc23)cc1 | -3 | 3 | 64* | 6 | -7 | -8
COc1ccccc1N1CCN(C(=O)Cn2nc3n(C)c4ccccc4n3c(=O)c2=O)CC1 | 5 | nt | nt | -2 | -4 | nt
Oc1ccccc1N=Cc1c(O)ccc2oc3c(c12)CCCC3 | nt | nt | nt | -43 | nt | nt
O=S(=O)(c1ccc2nc(COc3ccc(Cl)cc3Cl)[nH]c2c1)N1CCOCC1 | -21 | 53* | -43 | 13 | -1 | -17
O=C(CCCC(=O)NNC(=O)Nc1ccccc1)NNC(=O)Nc1ccccc1 | 1 | nt | nt | 0 | -4 | nt
CSc1nnc(CNS(=O)(=O)c2ccc(Cl)cc2)n1C | 3 | nt | nt | 12 | -2 | nt
CCCS(=O)(=O)c1nnnn1-c1cccc(OC)c1 | -39 | 6 | 96* | -9 | -2 | -19
O=C(O)CCCCCN1C(=O)/C(=C/c2ccncc2)SC1=S | 13 | 20 | -29 | -9 | -3 | 40*
CC(C)c1ccc(C(CC(=O)c2ccc(Cl)cc2)C(=O)O)cc1 (configuration not stated) | 12 | 7 | -36 | 0 | -1 | 15
O=C(NCCCN1CCCC1=O)c1ccc2c(c1)ncn2C1CCCCC1 | 13 | 41* | -6 | nt | 2 | 4
CCc1ccc2c(c1)C1(NN=C(c3ccc(C)cc3)S1)C(=O)N2 (configuration not stated) | -34 | 20 | 96* | -2 | -3 | nt
O=C(c1ccc2c(Cl)c3c(nc2c1)CCCC3)N1CCC(N2CCCCC2)CC1 | -14 | 3 | 5 | -5 | 11* | 3
C=CCn1c(SCC(=O)N2CC(=O)Nc3ccccc32)nc2scc(-c3ccccc3)c2c1=O | -25 | 81* | -58 | 3 | 3 | -7
CCc1cccc(CC)c1NC(=O)Cn1c(-c2ccccc2Cl)nc2ccccc21 | 5 | 1 | -13 | nt | -1 | -2
Nc1nc2sc3c(c2c(=O)s1)CCCC3 | -17 | 4 | 53* | 4 | -9 | -21
Cc1ccc(-c2nc3n(n2)Cc2ccccc2-3)cc1 | -5 | 7 | -19 | -6 | -3 | nt
COc1ccc(Sc2nc3ccccc3n3c(C(F)(F)F)nnc23)cc1 | 1 | 5 | -52 | -6 | 0 | 9
O=C(O)Cc1ccc(N=Cc2c(O)ccc3ccccc23)cc1 | -5 | 7 | -30 | 0 | 3 | 57*
O=C(O)c1ccccc1C(=O)N1CCN(c2ccccc2)CC1 | 4 | 45* | -28 | -6 | -3 | -1
N#CC(C#N)=Cc1ccc(OCC(=O)N2CCOCC2)cc1 | 5 | nt | nt | 3 | -1 | nt
Cc1cc(C(=O)COC(=O)c2ccc[nH]c2=O)c(C)n1-c1ccccc1 | 2 | 7 | 59* | 1 | -1 | 22

From PubChem BioAssay
